Assay results published in ChEMBL document CHEMBL2150931, “Design, synthesis, and biological activity of a novel series of human sirtuin-2-selective inhibitors” (J Med Chem, 2012).
Activity calls are given as the source filed them. The rule behind the calls is not given here.

Legend:
[1] = target: T1, NAD-dependent protein deacetylase sirtuin-1 (Homo sapiens) (UniProt Q96EB6); conditions: HCT-116, 10 uM
T1 sequence (whole entry): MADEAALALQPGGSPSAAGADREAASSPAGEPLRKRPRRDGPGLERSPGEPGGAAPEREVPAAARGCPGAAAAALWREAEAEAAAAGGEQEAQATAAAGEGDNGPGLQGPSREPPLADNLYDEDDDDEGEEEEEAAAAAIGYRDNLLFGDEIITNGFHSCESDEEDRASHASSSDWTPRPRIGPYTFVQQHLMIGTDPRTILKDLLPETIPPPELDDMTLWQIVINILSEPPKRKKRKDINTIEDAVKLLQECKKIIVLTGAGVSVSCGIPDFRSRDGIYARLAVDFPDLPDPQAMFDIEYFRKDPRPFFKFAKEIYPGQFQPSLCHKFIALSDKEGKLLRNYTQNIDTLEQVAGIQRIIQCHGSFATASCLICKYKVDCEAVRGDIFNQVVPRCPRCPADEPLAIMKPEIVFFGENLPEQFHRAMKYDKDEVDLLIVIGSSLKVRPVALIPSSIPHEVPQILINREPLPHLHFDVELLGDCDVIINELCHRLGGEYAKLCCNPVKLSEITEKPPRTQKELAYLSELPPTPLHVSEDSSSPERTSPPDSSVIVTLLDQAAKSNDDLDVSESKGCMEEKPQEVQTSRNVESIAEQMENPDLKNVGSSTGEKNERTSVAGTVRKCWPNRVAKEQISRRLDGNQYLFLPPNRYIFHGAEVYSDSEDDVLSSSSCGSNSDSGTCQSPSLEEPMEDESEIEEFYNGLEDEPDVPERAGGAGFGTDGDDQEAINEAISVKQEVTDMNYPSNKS

[2] = target: T2, NAD-dependent protein deacetylase sirtuin-1 (Homo sapiens, UniProt Q96EB6); experiment: Inhibition of human recombinant SIRT1 using Fluor de Lys-SIRT as substrate incubated for 60 mins prior to substrate addition measured after 60 mins by fluorimetric analysis
T2 sequence (Q96EB6 whole entry): T1 sequence (whole entry)
Method in brief: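 Human recombinant SIRT1 run the same way: 60 min at 37 °C with 1 mM NAD⁺ and serial compound dilutions, then 25 μM Fluor de Lys-SIRT substrate for 60 min. Stopped with nicotinamide-containing Developer II and read 45 min later at ex 360/em 460 nm. IC₅₀ from logit regression of % inhibition vs control; means of ≥3 experiments.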

[3] = target: T1, NAD-dependent protein deacetylase sirtuin-1 (Homo sapiens); experiment: Inhibition of human recombinant SIRT1 using Fluor de Lys-SIRT as substrate at 100 uM incubated for 60 mins prior to substrate addition measured after 60 mins by fluorimetric analysis
Method in brief: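 Single-point SIRT1 test at 100 μM compound. Human recombinant enzyme with 1 mM NAD⁺ at 37 °C for 60 min, then 25 μM Fluor de Lys-SIRT substrate for 60 min. Stopped with nicotinamide developer; fluorescence read at 360/460 nm after 45 min. Inhibition expressed as % relative to uninhibited control wells.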

[4] = target: T3, NAD-dependent protein deacetylase sirtuin-2 (Homo sapiens, UniProt Q8IXJ6); experiment: Inhibition of human recombinant SIRT2 using Fluor de Lys-SIRT as substrate incubated for 60 mins prior to substrate addition measured after 60 mins by fluorimetric analysis
T3 sequence (Q8IXJ6 whole entry): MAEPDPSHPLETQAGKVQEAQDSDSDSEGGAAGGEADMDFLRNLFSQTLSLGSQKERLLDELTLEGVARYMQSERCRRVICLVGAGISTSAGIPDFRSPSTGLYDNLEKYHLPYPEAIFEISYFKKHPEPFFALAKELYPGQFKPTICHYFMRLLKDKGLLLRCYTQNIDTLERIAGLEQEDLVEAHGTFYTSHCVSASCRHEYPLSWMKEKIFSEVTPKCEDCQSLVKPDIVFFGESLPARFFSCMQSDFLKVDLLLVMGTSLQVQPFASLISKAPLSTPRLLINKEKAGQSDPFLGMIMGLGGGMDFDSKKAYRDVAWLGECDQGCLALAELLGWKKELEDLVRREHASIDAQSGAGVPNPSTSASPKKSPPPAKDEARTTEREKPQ
Method in brief: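 Human recombinant SIRT2 preincubated with 1 mM NAD⁺ and serial compound dilutions for 60 min at 37 °C, then 25 μM Fluor de Lys-SIRT substrate added. Reaction stopped at 60 min with Developer II containing nicotinamide. Fluorescence read 45 min later at ex 360/em 460 nm. % inhibition taken against control wells. IC₅₀ obtained by regression of log[Inh] vs logit % inhibition; means of ≥3 experiments.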

[5] = target: T4, NAD-dependent protein deacetylase sirtuin-2 (Homo sapiens) (UniProt Q8IXJ6); conditions: HCT-116, 10 uM
T4 sequence (whole entry): T3 sequence (Q8IXJ6 whole entry)

With `NC(=O)C1CCCc2c1[nH]c1ccc(Cl)cc21` (stereo unspecified) the inhibition [1] was “Active”.

`NC(=O)c1ccccc1Nc1ccc(OCc2ccccc2)cc1` was tested, and the IC50 [2] was greater than 100 µM, the inhibition [3] was 13% and the IC50 [4] was 33 µM.

For `N#C/C(=C\c1ccc(-c2cc(Cl)ccc2Cl)o1)C(=O)Nc1cccc2ncccc12`, the IC50 [2] was 30 µM and the inhibition [5] was “Active”.
